Source: ChEMBL document CHEMBL4725492, “Dioxane-Linked Amide Derivatives as Novel Bacterial Topoisomerase Inhibitors against Gram-Positive Staphylococcus aureus” (ACS Med Chem Lett, 2020)
Converted amounts (≈) assume the structure as drawn. Each block holds one compound with its values, some of them ahead of it. The source made the active and inactive calls. No cut-off for these calls is given here.

Columns and labels:
Staphylococcus aureus [1] = test: Antibacterial activity against Staphylococcus aureus D83N by CLSI based agar dilution method; assay type: functional
Staphylococcus aureus [2] = test: Antibacterial activity against Staphylococcus aureus ATCC 29213 by CLSI based agar dilution method; assay type: functional
Staphylococcus aureus [3] = test: Antibacterial activity against Staphylococcus aureus USA300 by CLSI based agar dilution method; assay type: functional
Staphylococcus aureus [4] = test: Antibacterial activity against Staphylococcus aureus 3527 by CLSI based agar dilution method; assay type: functional
DNA gyrase = DNA gyrase (Staphylococcus aureus, UniProt P0A0K8+P20831); test: Inhibition of Staphylococcus aureus DNA gyrase using relaxed pBR322 as substrate by gel electrophoresis; assay type: protein-complex assay
K562 = test: Growth inhibition of human K562 cells incubated for 48 hrs by sulforhodamine B assay; assay type: functional
Topoisomerase IV [5] = target: Topoisomerase IV (Staphylococcus aureus, UniProt P0C1U9+P0C1S7); test: (§1) Inhibition of Staphylococcus aureus topoisomerase-4 assessed as reduction in decatenation of kinetoplast DNA agarose gel electrophoresis method; assay type: protein-complex assay
[6] = target: T1, DNA gyrase (Staphylococcus aureus) (UniProt P0A0K8+P20831); test: Inhibition of Staphylococcus aureus DNA gyrase assessed as single-strand break at 20 uM using relaxed pBR322 as substrate by ethidium bromide-based gel electrophoresis; assay type: protein-complex assay
In short: (§2)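 S. aureus gyrase-mediated DNA cleavage: compound was incubated with enzyme and DNA, and products were resolved on an ethidium-stained gel into negatively supercoiled, nicked (single-strand break) and linear (double-strand break) forms. Lane fluorescence was corrected for differential band emission. Percent of each form was calculated, and enzyme-only cleavage was subtracted. Concentrations spanned 0.1 nM–200 μM, with a 20 μM single-point screen. Results are mean ± SD or range.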

[7] = target: T1, DNA gyrase (Staphylococcus aureus); test: Inhibition of Staphylococcus aureus DNA gyrase assessed as double-strand break at 20 uM using relaxed pBR322 as substrate by ethidium bromide-based gel electrophoresis; assay type: protein-complex assay; in short: as §2
[8] = Growth inhibition of human K/VP.5 cells incubated for 48 hrs by sulforhodamine B assay; assay type: functional
[9] = target: Voltage-gated inwardly rectifying potassium channel KCNH2 (Homo sapiens, UniProt Q12809); test: Inhibition of human ERG; conditions: for INH: human
Topoisomerase IV [10] = target: Topoisomerase IV (Staphylococcus aureus, UniProt P0C1S7+P0C1U9); test: as §1; assay type: protein-complex assay
[11] = target: T1, DNA gyrase (Staphylococcus aureus); test: Inhibition of Staphylococcus aureus DNA gyrase assessed as single-strand break using relaxed pBR322 as substrate by ethidium bromide-based gel electrophoresis; assay type: protein-complex assay; in short: as §2
[12] = target: T1, DNA gyrase (Staphylococcus aureus); test: Inhibition of Staphylococcus aureus DNA gyrase assessed as double-strand break at upto 100 uM using relaxed pBR322 as substrate by ethidium bromide-based gel electrophoresis; assay type: protein-complex assay; conditions: dose microM <=100; in short: as §2
[13] = target: DNA topoisomerase 2-alpha (Homo sapiens, UniProt P11388); test: Inhibition of human topoisomerase 2alpha
In short: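 Human topoisomerase IIα decatenation activity was tested at a single concentration of 100 μM and reported as percent inhibition.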

Sequence of Voltage-gated inwardly rectifying potassium channel KCNH2 (Q12809 whole entry): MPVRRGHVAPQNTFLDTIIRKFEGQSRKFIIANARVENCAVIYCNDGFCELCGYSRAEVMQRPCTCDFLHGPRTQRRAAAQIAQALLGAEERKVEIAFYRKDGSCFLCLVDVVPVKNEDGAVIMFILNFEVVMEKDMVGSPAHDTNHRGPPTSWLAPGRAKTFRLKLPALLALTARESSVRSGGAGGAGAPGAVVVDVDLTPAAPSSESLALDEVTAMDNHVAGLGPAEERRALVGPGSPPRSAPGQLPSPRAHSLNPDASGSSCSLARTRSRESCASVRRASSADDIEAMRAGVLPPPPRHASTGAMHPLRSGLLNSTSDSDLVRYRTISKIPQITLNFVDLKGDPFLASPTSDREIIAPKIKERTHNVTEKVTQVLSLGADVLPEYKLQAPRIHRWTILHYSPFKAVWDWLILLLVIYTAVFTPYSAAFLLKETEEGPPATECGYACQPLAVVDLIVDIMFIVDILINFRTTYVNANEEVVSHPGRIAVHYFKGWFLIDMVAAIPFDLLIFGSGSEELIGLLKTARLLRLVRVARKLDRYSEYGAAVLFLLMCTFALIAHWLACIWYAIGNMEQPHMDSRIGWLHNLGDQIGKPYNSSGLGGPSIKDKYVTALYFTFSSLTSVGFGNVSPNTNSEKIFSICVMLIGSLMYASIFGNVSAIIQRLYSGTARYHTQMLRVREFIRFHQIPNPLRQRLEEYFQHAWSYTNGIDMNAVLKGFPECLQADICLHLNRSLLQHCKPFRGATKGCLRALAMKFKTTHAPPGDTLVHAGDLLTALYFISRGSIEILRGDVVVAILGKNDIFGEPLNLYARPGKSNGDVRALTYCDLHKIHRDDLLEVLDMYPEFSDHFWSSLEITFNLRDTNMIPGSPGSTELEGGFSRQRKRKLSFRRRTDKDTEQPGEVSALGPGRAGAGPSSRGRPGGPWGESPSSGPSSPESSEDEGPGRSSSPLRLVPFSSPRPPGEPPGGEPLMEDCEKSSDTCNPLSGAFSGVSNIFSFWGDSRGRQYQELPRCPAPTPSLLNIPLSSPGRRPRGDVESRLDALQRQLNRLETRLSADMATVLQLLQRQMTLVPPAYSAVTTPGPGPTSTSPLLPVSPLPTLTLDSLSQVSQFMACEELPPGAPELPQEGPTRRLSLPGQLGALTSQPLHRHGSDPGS
Sequence of DNA topoisomerase 2-alpha (P11388 whole entry): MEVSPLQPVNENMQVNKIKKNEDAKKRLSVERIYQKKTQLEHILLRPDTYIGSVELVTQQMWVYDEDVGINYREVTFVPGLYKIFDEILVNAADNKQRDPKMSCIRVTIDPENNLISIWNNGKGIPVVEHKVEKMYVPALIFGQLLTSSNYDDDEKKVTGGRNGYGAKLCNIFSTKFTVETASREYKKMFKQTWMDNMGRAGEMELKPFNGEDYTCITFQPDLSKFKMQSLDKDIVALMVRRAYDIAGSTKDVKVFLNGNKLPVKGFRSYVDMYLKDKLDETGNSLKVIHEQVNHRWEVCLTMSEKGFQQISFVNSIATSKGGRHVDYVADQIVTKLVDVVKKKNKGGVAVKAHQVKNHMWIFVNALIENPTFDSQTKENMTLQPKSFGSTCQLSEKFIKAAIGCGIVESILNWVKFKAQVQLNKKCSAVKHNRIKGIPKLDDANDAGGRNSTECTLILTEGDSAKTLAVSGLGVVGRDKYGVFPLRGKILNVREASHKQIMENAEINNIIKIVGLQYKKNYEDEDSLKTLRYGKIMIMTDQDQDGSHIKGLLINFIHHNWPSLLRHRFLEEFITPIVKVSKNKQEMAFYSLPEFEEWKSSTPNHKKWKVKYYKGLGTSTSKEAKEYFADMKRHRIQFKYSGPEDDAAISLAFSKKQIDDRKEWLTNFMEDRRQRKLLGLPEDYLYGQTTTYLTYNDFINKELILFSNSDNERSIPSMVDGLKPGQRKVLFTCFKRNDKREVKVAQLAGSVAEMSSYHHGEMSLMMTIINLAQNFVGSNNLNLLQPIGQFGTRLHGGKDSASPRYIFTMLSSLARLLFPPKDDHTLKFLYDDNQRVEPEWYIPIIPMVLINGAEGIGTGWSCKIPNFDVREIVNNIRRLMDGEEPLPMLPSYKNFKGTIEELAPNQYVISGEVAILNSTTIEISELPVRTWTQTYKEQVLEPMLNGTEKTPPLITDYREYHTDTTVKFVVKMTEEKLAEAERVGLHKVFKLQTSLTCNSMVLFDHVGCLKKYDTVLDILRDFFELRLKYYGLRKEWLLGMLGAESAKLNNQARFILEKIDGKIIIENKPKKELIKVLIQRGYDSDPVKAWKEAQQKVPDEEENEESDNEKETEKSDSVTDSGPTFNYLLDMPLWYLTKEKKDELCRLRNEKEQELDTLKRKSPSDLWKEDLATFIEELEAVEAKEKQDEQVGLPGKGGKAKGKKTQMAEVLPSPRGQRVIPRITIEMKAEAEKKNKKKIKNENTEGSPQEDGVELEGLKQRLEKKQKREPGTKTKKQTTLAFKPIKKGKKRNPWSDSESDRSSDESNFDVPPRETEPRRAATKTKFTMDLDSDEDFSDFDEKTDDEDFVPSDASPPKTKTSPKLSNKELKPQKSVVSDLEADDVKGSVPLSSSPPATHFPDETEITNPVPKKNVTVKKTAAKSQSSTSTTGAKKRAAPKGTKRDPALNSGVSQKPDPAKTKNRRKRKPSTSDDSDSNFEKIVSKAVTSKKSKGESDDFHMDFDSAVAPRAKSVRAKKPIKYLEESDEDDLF

SMILES: COc1ccc2nccc(CC[C@H]3OC[C@H](NC(=O)[C@H]4CC[C@H](C)CC4)CO3)c2c1
MIC (Staphylococcus aureus [1]): > 32 mg/L
MIC (Staphylococcus aureus [2]): 4 mg/L (≈ 9.7 µM)
MIC (Staphylococcus aureus [3]): 8 mg/L (≈ 19.4 µM)
MIC (Staphylococcus aureus [4]): 8 mg/L (≈ 19.4 µM)

SMILES: COc1ccc2nccc(CC[C@H]3OC[C@H](NC(=O)c4cccc(Cl)c4)CO3)c2c1
IC50 (DNA gyrase): 0.32 µM
MIC (Staphylococcus aureus [1]): > 32 mg/L
INH (K562): <200 µM
MIC (Staphylococcus aureus [2]): 2 mg/L (≈ 4.68 µM)
MIC (Staphylococcus aureus [3]): 1 mg/L (≈ 2.34 µM)
MIC (Staphylococcus aureus [4]): 1 mg/L (≈ 2.34 µM)
IC50 (Topoisomerase IV [5]): Not Active
inhibition [6]: Active
inhibition [7]: inactive
INH [8]: 50 µM
INH [9]: > 3 µM

SMILES: COc1ccc2nccc(CC[C@H]3OC[C@H](NC(=O)C4CCNCC4)CO3)c2c1
MIC (Staphylococcus aureus [1]): > 64 mg/L
MIC (Staphylococcus aureus [2]): > 64 mg/L
MIC (Staphylococcus aureus [3]): > 64 mg/L
MIC (Staphylococcus aureus [4]): > 64 mg/L

SMILES: COc1ccc2nccc(CC[C@H]3OC[C@H](NC(=O)[C@H]4CC[C@H](N)CC4)CO3)c2c1
MIC (Staphylococcus aureus [1]): > 64 mg/L
MIC (Staphylococcus aureus [2]): > 64 mg/L
MIC (Staphylococcus aureus [3]): > 64 mg/L
MIC (Staphylococcus aureus [4]): > 64 mg/L

SMILES: COc1ccc2nccc(CC[C@H]3OC[C@H](NC(=O)c4ccc5c(c4)OCCO5)CO3)c2c1
IC50 (DNA gyrase): 3.7 µM
MIC (Staphylococcus aureus [1]): > 32 mg/L
MIC (Staphylococcus aureus [2]): 1 mg/L (≈ 2.22 µM)
MIC (Staphylococcus aureus [3]): 1 mg/L (≈ 2.22 µM)
MIC (Staphylococcus aureus [4]): 0.5 mg/L (≈ 1.11 µM)
IC50 (Topoisomerase IV [10]): > 200 µM
inhibition [6]: Active
inhibition [7]: inactive
IC50 [9]: > 100 µM
inhibition [11]: Dose-dependent effect
inhibition [12]: inactive

SMILES: COc1ccc2nccc(CC[C@H]3OC[C@H](NC(=O)C4CCCCC4)CO3)c2c1
MIC (Staphylococcus aureus [1]): 32 mg/L (≈ 80.3 µM)
MIC (Staphylococcus aureus [2]): 8 mg/L (≈ 20.1 µM)
MIC (Staphylococcus aureus [3]): 8 mg/L (≈ 20.1 µM)
MIC (Staphylococcus aureus [4]): 8 mg/L (≈ 20.1 µM)

SMILES: COc1ccc2nccc(CC[C@H]3OC[C@H](NC(=O)c4ccc(F)cc4)CO3)c2c1
MIC (Staphylococcus aureus [1]): > 256 mg/L
MIC (Staphylococcus aureus [2]): > 256 mg/L
MIC (Staphylococcus aureus [3]): > 256 mg/L
MIC (Staphylococcus aureus [4]): > 256 mg/L

SMILES: COc1ccc2nccc(CC[C@H]3OC[C@H](NC(=O)c4ccc(C)cc4)CO3)c2c1
IC50 (DNA gyrase): 0.41 µM
MIC (Staphylococcus aureus [1]): > 32 mg/L
INH (K562): 18 µM
MIC (Staphylococcus aureus [2]): 1 mg/L (≈ 2.46 µM)
MIC (Staphylococcus aureus [3]): 1 mg/L (≈ 2.46 µM)
MIC (Staphylococcus aureus [4]): 2 mg/L (≈ 4.92 µM)
IC50 (Topoisomerase IV [5]): Not Active
inhibition [6]: Active
inhibition [7]: inactive
INH [8]: 17 µM
INH [9]: > 30 µM
inhibition (INH) [13]: Not Active

SMILES: COc1ccc2nccc(CC[C@H]3OC[C@H](NC(=O)c4ccc5c(c4)NC(=O)CO5)CO3)c2c1
IC50 (DNA gyrase): 0.06 µM
MIC (Staphylococcus aureus [1]): > 64 mg/L
INH (K562): >200 µM
MIC (Staphylococcus aureus [2]): 0.25 mg/L (≈ 0.539 µM)
MIC (Staphylococcus aureus [3]): 0.25 mg/L (≈ 0.539 µM)
MIC (Staphylococcus aureus [4]): 0.5 mg/L (≈ 1.08 µM)
IC50 (Topoisomerase IV [10]): 0.89 µM
INH [8]: >200 µM

SMILES: COc1ccc2nccc(CC[C@H]3OC[C@H](NC(=O)c4cccnc4)CO3)c2c1
MIC (Staphylococcus aureus [1]): 128 mg/L (≈ 325 µM)
MIC (Staphylococcus aureus [2]): 256 mg/L (≈ 651 µM)
MIC (Staphylococcus aureus [3]): 128 mg/L (≈ 325 µM)
MIC (Staphylococcus aureus [4]): 128 mg/L (≈ 325 µM)

MIC (Staphylococcus aureus [2]): > 8 mg/L
MIC (Staphylococcus aureus [3]): > 8 mg/L
SMILES: COc1ccc2nccc(CC[C@H]3OC[C@H](NC(=O)c4ccc(C#N)cc4)CO3)c2c1

SMILES: COc1ccc2nccc(CC[C@H]3OC[C@H](NC(=O)C4CCN(C)CC4)CO3)c2c1
MIC (Staphylococcus aureus [1]): > 64 mg/L
MIC (Staphylococcus aureus [2]): > 64 mg/L
MIC (Staphylococcus aureus [3]): > 64 mg/L
MIC (Staphylococcus aureus [4]): > 64 mg/L

SMILES: COc1ccc2nccc(CC[C@H]3OC[C@H](NC(=O)[C@H]4CC[C@@H](N)CC4)CO3)c2c1
MIC (Staphylococcus aureus [1]): > 64 mg/L
MIC (Staphylococcus aureus [2]): > 64 mg/L
MIC (Staphylococcus aureus [3]): > 64 mg/L
MIC (Staphylococcus aureus [4]): > 64 mg/L

SMILES: COc1ccc2nccc(CC[C@H]3OC[C@H](NC(=O)c4ccc5c(n4)NC(=O)CS5)CO3)c2c1
IC50 (DNA gyrase): 0.17 µM
MIC (Staphylococcus aureus [1]): > 64 mg/L
INH (K562): >200 µM
MIC (Staphylococcus aureus [2]): 0.06 mg/L (≈ 0.125 µM)
MIC (Staphylococcus aureus [3]): 0.03 mg/L (≈ 0.0624 µM)
MIC (Staphylococcus aureus [4]): 0.03 mg/L (≈ 0.0624 µM)
IC50 (Topoisomerase IV [10]): 0.3 µM
INH [8]: >200 µM
INH [9]: > 3 µM

SMILES: COc1ccc2nccc(CC[C@H]3OC[C@H](NC(=O)[C@H]4CC[C@H](O)CC4)CO3)c2c1
MIC (Staphylococcus aureus [1]): > 64 mg/L
MIC (Staphylococcus aureus [2]): > 64 mg/L
MIC (Staphylococcus aureus [3]): > 64 mg/L
MIC (Staphylococcus aureus [4]): > 64 mg/L

SMILES: COc1ccc(C(=O)N[C@H]2CO[C@H](CCc3ccnc4ccc(OC)cc34)OC2)cc1
IC50 (DNA gyrase): 3.9 µM
MIC (Staphylococcus aureus [1]): 32 mg/L (≈ 75.7 µM)
MIC (Staphylococcus aureus [2]): 4 mg/L (≈ 9.47 µM)
MIC (Staphylococcus aureus [3]): 8 mg/L (≈ 18.9 µM)
MIC (Staphylococcus aureus [4]): 16 mg/L (≈ 37.9 µM)
IC50 (Topoisomerase IV [10]): 106 µM
inhibition (INH) [13]: Not Active
